target: T1, Vascular endothelial growth factor receptor 2 (Homo sapiens, UniProt P35968); test: Inhibition of human recombinant His-tagged VEGFR2 assessed as […] absorption by ELISA assay in presence of 20 uM ATP; settings: not given
T1 sequence (P35968 whole entry): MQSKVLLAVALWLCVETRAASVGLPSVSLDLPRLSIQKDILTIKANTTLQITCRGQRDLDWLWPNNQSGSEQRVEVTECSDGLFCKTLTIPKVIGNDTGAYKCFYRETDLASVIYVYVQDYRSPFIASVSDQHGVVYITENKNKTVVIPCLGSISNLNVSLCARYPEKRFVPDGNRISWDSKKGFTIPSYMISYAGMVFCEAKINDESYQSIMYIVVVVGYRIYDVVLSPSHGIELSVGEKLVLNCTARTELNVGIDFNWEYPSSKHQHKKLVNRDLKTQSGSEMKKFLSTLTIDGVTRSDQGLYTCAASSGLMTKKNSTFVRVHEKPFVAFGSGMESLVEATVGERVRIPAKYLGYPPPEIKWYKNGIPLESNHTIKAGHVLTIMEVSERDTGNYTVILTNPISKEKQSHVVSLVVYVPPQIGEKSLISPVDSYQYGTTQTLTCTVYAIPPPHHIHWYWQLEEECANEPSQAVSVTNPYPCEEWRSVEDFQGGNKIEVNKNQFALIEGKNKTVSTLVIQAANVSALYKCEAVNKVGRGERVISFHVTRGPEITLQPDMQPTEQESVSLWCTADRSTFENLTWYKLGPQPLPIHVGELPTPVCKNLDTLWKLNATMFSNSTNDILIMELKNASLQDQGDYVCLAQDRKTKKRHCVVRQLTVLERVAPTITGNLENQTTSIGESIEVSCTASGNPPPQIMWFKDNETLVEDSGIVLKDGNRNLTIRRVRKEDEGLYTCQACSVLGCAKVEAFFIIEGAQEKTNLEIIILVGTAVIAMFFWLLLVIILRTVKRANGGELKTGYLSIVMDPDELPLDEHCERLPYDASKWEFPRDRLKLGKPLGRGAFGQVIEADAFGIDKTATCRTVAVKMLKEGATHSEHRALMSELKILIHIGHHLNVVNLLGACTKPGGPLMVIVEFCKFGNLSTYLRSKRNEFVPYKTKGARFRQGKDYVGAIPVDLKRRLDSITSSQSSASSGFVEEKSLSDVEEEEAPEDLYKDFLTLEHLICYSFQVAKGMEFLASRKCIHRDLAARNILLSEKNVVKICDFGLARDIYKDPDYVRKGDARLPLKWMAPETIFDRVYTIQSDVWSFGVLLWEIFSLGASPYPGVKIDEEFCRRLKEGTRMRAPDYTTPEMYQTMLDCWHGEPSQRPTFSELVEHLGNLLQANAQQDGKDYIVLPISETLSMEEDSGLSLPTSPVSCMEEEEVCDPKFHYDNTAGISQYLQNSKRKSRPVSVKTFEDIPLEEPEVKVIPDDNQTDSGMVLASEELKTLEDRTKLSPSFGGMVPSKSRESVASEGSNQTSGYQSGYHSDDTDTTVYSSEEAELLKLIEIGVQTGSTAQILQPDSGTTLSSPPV

| SMILES | IC50 |
| --- | --- |
| Cc1cc(F)c(Nc2ncnc3cc(OCc4ccccc4)ccc23)cc1O | 2 nM |

target: T1, Vascular endothelial growth factor receptor 2; test: Inhibition of human recombinant His-tagged VEGFR2 assessed as […] absorption at 10 uM by ELISA assay in presence of 20 uM ATP; settings: not given
Summary of the method: (§1)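 Human N-terminal His6-tagged recombinant VEGFR2 kinase domain (aa790-end), 100 ng per well, with 20 μM ATP and 1.5 μM substrate peptide (final), in streptavidin-coated wells. Kinase buffer contains up to 1% DMSO. Read-out is ELISA absorbance at 450 nm. Each run includes blank, control, DMSO control and standard. Value is average percent inhibition at the stated final compound concentration, replicates assayed on separate days.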

| SMILES | inhibition |
| --- | --- |
| COc1cc2ncnc(Nc3ccc(C)c(Cl)c3)c2cc1OC | 9% |
| COc1cc2ncnc(Nc3ccc(C)c(F)c3)c2cc1OC | 66% |
| CCOc1ncnc2cc(OC)c(OC)cc12 | 0% |
| COc1cc2ncnc(OC(C)C)c2cc1OC | 2% |
| COc1cc2ncnc(Nc3ccc(F)c(F)c3)c2cc1OC | 5% |
| COc1cc2ncnc(NC(C)C)c2cc1OC | 13% |
| COc1cc2ncnc(NC3CCCCC3)c2cc1OC | 17% |
| COc1cc2ncnc(Nc3ccc(Cl)cc3)c2cc1OC | 4% |
| COc1cc2ncnc(Nc3ccccc3)c2cc1OC | 19% |
| COc1cc2ncnc(Nc3ccc(F)cc3)c2cc1OC | 6% |

target: T1, Vascular endothelial growth factor receptor 2; test: Inhibition of human recombinant His-tagged VEGFR2 assessed as […] absorption at 20 uM by ELISA assay in presence of 20 uM ATP; settings: not given; summary of the method: as §1

| SMILES | inhibition |
| --- | --- |
| Cc1cc(F)c(Nc2ncnc3cc(OCc4ccccc4)ccc23)cc1O | 37% |

target: T1, Vascular endothelial growth factor receptor 2; settings: 25 uM

| SMILES | inhibition |
| --- | --- |
| COc1ccc(-c2cnc3c(-c4ccsc4)cnn3c2)cc1 | 46% |

— ChEMBL document CHEMBL1681679, “Investigation of a novel molecular descriptor for the lead optimization of 4-aminoquinazolines as vascular endothelial growth factor receptor-2 inhibitors: application for quantitative structure-activity relationship analysis in lead optimization” (Bioorg Med Chem Lett, 2011)
